This is an account of results in PubChem BioAssay AID1230 (PCMD, 2008).

Among all 210,000 compounds or so, about 220 (0.1%) were called active.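 Rule for the calls: active = signal enhancement of 30% or more; inactive = the rest.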 This excerpt belongs to a sample that is enriched for actives.

This assay deals with E3 ubiquitin-protein ligase Mdm2 (Homo sapiens) (UniProt Q00987). As to the kind of experiment: MDM2-luciferase reporter signal enhancers, primary screen, MDM2 E3 ligase inhibitor project, cell-based, luminescence, 1536-well (AID 1230).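 Note: luminescence tracks abundance of the self-degrading MDM2-luciferase fusion protein.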 As to conditions: cell-based MDM2 ubiquitination luciferase reporter, 2 h; at 5 µM; hits give high values; 0 = plate control, 100 = twice control, blank-subtracted. A digest of the protocol: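 Assay system: stable mammalian line carrying autodegrading MDM2–luciferase fusion reporter; Input: 2000 cells in each well; Compound dosing: single-point 5 µM; Schedule: 2 h compound exposure at 37 °C; Signal: SteadyLite luciferase luminescence after 15 min room-temperature reagent incubation; Evaluation: % luminescence enhancement versus blank-corrected plate control mean; Benchmarks: plate controls and plate blanks.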
E3 ubiquitin-protein ligase Mdm2 (Homo sapiens), sequence (Q00987 whole entry, looked up, the tested form may be a part): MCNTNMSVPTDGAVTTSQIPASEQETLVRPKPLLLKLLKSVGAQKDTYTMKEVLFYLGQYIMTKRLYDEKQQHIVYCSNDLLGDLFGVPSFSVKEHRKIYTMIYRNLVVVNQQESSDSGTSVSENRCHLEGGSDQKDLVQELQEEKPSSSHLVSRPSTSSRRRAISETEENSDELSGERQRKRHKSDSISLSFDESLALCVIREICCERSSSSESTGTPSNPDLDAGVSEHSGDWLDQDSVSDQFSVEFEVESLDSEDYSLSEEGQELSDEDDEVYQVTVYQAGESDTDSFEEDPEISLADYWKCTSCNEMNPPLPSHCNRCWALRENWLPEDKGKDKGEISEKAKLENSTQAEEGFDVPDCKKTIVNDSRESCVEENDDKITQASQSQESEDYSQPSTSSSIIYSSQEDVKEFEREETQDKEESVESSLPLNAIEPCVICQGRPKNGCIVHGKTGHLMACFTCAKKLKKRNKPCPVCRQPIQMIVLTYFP
Background: In a reporter assay the amount or activity of a reporter protein is the signal.
Take `Clc1ccc(-c2cc(-c3ccccn3)on2)c(Cl)c1`: the signal enhancement is -77.9% (inactive).

For the compound `CCOC(=O)C1CCN(C(=O)Nc2ccc(C)c(Cl)c2)CC1`, the signal enhancement is -11.1% (inactive).

In the case of `Cc1ccc(/C=C/C(=O)O)cc1S(=O)(=O)N1CCC(Cc2ccccc2)CC1`, the signal enhancement was -0.26% (inactive).

Turning to `COc1ccc(/C=C/C(=O)Nc2cccnc2)cc1OC`, the signal enhancement was -3.38% (inactive).

Consider `CCOc1ccc(C2NC(=S)NC3=C2CCc2ccccc23)cc1` (stereo not given), for which the signal enhancement was -16.9% (inactive).

Regarding `NC1=NC[C@@H](Cc2ccc(O)cc2)N1CC1CCCCC1`, the signal enhancement was 7.84% (inactive).

In the case of `Cn1c(CSCC(=O)Nc2ccccc2)nnc1SCc1ccccc1`, the signal enhancement is -7.31% (inactive).

Turning to `COc1cc(NC(=O)c2ccc(CNc3c(N4CCCC4)c(=O)c3=O)cc2)cc(OC)c1OC`, the signal enhancement is -5.93% (inactive).

Regarding `O=C(CCS(=O)(=O)c1ccccc1Cl)Nc1ccc(S(=O)(=O)Nc2ncccn2)cc1`, the signal enhancement is -14.3% (inactive).

Turning to `CC1=NOC(=O)/C1=C\c1ccccc1`, the signal enhancement was -4.01% (inactive).

As for `CCCC(=O)Nc1nnc(-c2ccccc2)o1`, the signal enhancement was -6.24% (inactive).

Take `CC(=O)NNC(=O)c1csc(Cc2c(Cl)sc3ccc(Cl)cc23)n1`: the signal enhancement is -2.59% (inactive).

For the compound `CC(C)C[C@H](CO)Nc1nc(N(C)c2cccc(Cl)c2)c2ncn(C(C)C)c2n1`, the signal enhancement was 10% (inactive).

Consider `CN(C)c1cc(-c2ccc(F)cc2)oc(=O)c1Cl`, for which the signal enhancement is -15.5% (inactive).

For `CCN(CCO)C(=S)Nc1cc(C(=O)OC)ccc1C(=O)OC`, the signal enhancement is 3.69% (inactive).

With `CCc1ccccc1N1CN(Cc2ccco2)CNC1=S`, the signal enhancement is 2.19% (inactive).

Take `O=C1C2C3C=CC(C3)C2C(=O)N1c1ccc(S(=O)(=O)Nc2nccs2)cc1` (stereo not given): the signal enhancement is -8.32% (inactive).

Regarding `Cc1cc(C)nc(SCc2cn3c(C)cc(C)nc3n2)n1`, the signal enhancement was -13.6% (inactive).

With `Clc1ccc(CSc2nnc3c(n2)[nH]c2ccccc23)cc1`, the signal enhancement is -10.6% (inactive).

With `Cc1nc(SCC(=O)c2ccccc2)c([N+](=O)[O-])[nH]1`, the signal enhancement is -9.82% (inactive).

Turning to `O=C(CCS(=O)(=O)Cc1ccccc1F)NCCCN1CCCCC1`, the signal enhancement is 35.1% (active).

Regarding `Cc1ccc(S(=O)(=O)NC(=O)N2CCCN(Cc3ccc(F)cc3)CC2)cc1`, the signal enhancement was -8.58% (inactive).

In the case of `O=C(N/N=C/c1ccccn1)c1cccnc1`, the signal enhancement was -13% (inactive).

Turning to `COc1ccc(NC(=O)CSc2ncnc3[nH]ncc23)cc1`, the signal enhancement is -3.15% (inactive).

Regarding `CCOC(=O)c1cc(C)nc(S(C)(=O)=O)c1C#N`, the signal enhancement is -11% (inactive).
